ChEMBL document CHEMBL2093137, “WHO-TDR NTD Screening”
Values after ≈ are worked out from the molar mass of the structure shown.

Legend:
[1] = WHO-TDR: Cytotoxicity; format: toxicity, cell-based; details: human, MRC5 cells
[2] = tested on: Trypanosoma brucei brucei; assay: WHO-TDR: Human African Trypanosomiasis (HAT); format: functional, organism-based; details: Squib-427
Method in brief: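 A diverse library of 10,000 compounds from Life Chemicals, filtered for drug-likeness and reactive groups, was screened against bloodstream forms of Trypanosoma brucei Squib 427 strain in a whole-organism assay. Previously published standard procedures were followed, with reference drugs serving as positive controls. Antiparasitic potency is given as IC50.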

Trypanosoma cruzi = assay: WHO-TDR: Chagas disease; format: functional, organism-based, Homo sapiens; details: MRC5
Method in brief: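 Whole-organism screen of a 10,000-compound diverse library from Life Chemicals, filtered for drug-likeness and reactive groups, against intracellular amastigotes of Trypanosoma cruzi Tulahuen CL2 beta-galactosidase strain grown in MRC-5SV2 human lung fibroblast host cells. The assay followed previously published standard procedures, with a reference drug as positive control. Antiparasitic potency is reported as IC50.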

Onchocerca ochengi [3] = assay: (§1) WHO-TDR: Onchocerciasis; format: functional; set-up: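 at 12.5 µM on microfilariae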
Method in brief: (§2)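 Values are reported as percent inhibition and as IC50. They come from a whole-organism screen of a 10,000-compound diverse Life Chemicals library against microfilariae of Onchocerca ochengi or Onchocerca lienalis. The screen followed previously published standard procedures, with reference drugs as positive controls.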

Onchocerca ochengi [4] = assay: as §1; format: functional; set-up: concentration or dose not given beside the values; method in brief: as §2; remark: listed apart in the source
Schistosoma mansoni = assay: WHO-TDR: Schistosomiasis; format: functional; set-up: concentration or dose not given beside the values
Method in brief: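 Values are reported as percent inhibition and IC50. They come from a whole-organism screen of a 10,000-compound diverse Life Chemicals library against larval and/or adult worms of Schistosoma mansoni, Puerto Rican strain. The library had been filtered for drug-likeness and reactive groups.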

Leishmania infantum = assay: WHO-TDR: Leishmaniasis; format: functional, organism-based, Mus musculus; details: Macrophage
Method in brief: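 A diverse library of 10,000 compounds from Life Chemicals, filtered for drug-likeness and reactive groups, was screened against whole organisms. The targets were intracellular amastigotes of Leishmania infantum MHOM/MA(BE)/67 growing in murine peritoneal macrophages. Previously published standard procedures were followed, with a reference drug as positive control. Antiparasitic potency is given as IC50.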

Plasmodium falciparum K1 = assay: WHO-TDR: Malaria; format: functional, organism-based, Homo sapiens; details: Erythrocyte
Method in brief: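 A diverse library of 10,000 compounds from Life Chemicals, filtered for drug-likeness and reactive groups, was screened against the intra-erythrocytic Plasmodium falciparum K1 strain in human red blood cells. Previously published standard procedures were followed, with a reference drug as positive control. Antiplasmodial potency is given as IC50.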

Row | SMILES | IC50 [1] [µg/mL] | IC50 [2] [µg/mL] | IC50 (Trypanosoma cruzi) [µg/mL] | % Inhibition (Onchocerca ochengi [3]) [%] | % Inhibition (Onchocerca ochengi [4]) [%] | % Inhibition (Schistosoma mansoni) [%] | IC50 (Leishmania infantum) [µg/mL] | IC50 (Plasmodium falciparum K1) [µg/mL]
1 | CCOc1ccc2ccccc2c1C(=O)Nc1cc(C)nn1-c1nc(C)cc(=O)[nH]1 | 0.364 (≈ 0.902 µM) | 0.327 (≈ 0.811 µM) | < 0.121 | 100 | 60 | 100 | 0.627 (≈ 1.55 µM) | 0.399 (≈ 0.989 µM)
2 | O=C(Cc1csc(SCc2ccc(Cl)cc2)n1)NCCC1=CCCCC1 | > 12.2 | 3.86 (≈ 9.49 µM) | 3.58 (≈ 8.8 µM) | 100 | 0 | 0 | > 12.2 | > 12.2
3 | CC1Cc2ccccc2N1C(=O)Cc1csc(SCC(=O)Nc2ccc(F)cc2)n1 (configuration not stated) | > 13.2 | > 13.2 | 4.42 (≈ 10 µM) | 100 | 0 | 0 | > 13.2 | > 13.2
4 | CC(C)CN1C(=O)C(C)(C)COc2cc(NS(=O)(=O)c3ccccc3Br)ccc21 | > 14.4 | 4.62 (≈ 9.6 µM) | 4.3 (≈ 8.93 µM) | 100 | 0 | 0 | > 14.4 | > 14.4
5 | CCC(CO)Nc1nc(Nc2ccc(C)c(C)c2)c2nccnc2n1 (configuration not stated) | > 10.2 | 3.66 (≈ 10.8 µM) | > 10.2 | 100 | 0 | 0 | > 10.2 | > 10.2
6 | COc1ccccc1OCC(=O)Nc1nc(CSCc2ccc(F)cc2)cs1 | > 12.6 | > 12.6 | > 12.6 | 100 | 0 | 0 | > 12.6 | > 12.6
7 | CCCN1C(=O)CCc2cc(NS(=O)(=O)c3ccc(F)cc3)ccc21 | > 10.9 | 3.56 (≈ 9.83 µM) | 10.9 (≈ 30 µM) | 100 | 0 | 0 | > 10.9 | > 10.9
8 | CCCOc1nn(CCC)cc1C(=O)N1CCN(c2ccccc2Cl)CC1 | > 11.7 | 3.89 (≈ 9.95 µM) | 3.06 (≈ 7.83 µM) | 100 | 0 | 0 | > 11.7 | > 11.7
9 | Cc1nc2c(SCC#N)nnc(-c3ccccc3)c2s1 | > 8.95 | 6.52 (≈ 21.8 µM) | 0.444 (≈ 1.49 µM) | 25 | 0 | 0 | > 8.95 | 6.75 (≈ 22.6 µM)
10 | COc1ccccc1N1CCN(c2nc(Nc3ccc(C)cc3)c3nccnc3n2)CC1 | 4.5 (≈ 10.5 µM) | 4.1 (≈ 9.6 µM) | 3.44 (≈ 8.05 µM) | 100 | 0 | 25 | 4.15 (≈ 9.71 µM) | 2.66 (≈ 6.23 µM)
11 | NC(=O)c1csc(NC(=O)C2(c3ccc(Cl)cc3)CCCC2)n1 | > 10.5 | 3.72 (≈ 10.6 µM) | > 10.5 | 100 | 0 | 0 | > 10.5 | > 10.5
12 | O=C(NCc1cccs1)c1cn(Cc2ccccc2)nc1OCc1ccccc1 | 2.72 (≈ 6.74 µM) | 4.85 (≈ 12 µM) | 2.09 (≈ 5.18 µM) | 100 | 0 | 0 | > 12.1 | 6.04 (≈ 15 µM)
13 | CN(C)C(CNC(=O)c1ccc(-c2ccccc2)cc1)c1ccsc1 (configuration not stated) | > 10.5 | 0.395 (≈ 1.13 µM) | 3.32 (≈ 9.49 µM) | 0 | 0 | 0 | > 10.5 | 8.47 (≈ 24.2 µM)
14 | CCc1cc(=O)[nH]c(-n2nc(C)cc2NC(=O)Cc2cccs2)n1 | 0.293 (≈ 0.853 µM) | 0.338 (≈ 0.983 µM) | 0.276 (≈ 0.804 µM) | 100 | 0 | 0 | > 10.3 | 0.493 (≈ 1.44 µM)
